Activity calls are given as the source filed them. The calls are words filed in the database; no cut-off is given here.
Legend:
HeLa [1] = assay: Cell cycle arrest in human HeLa cells assessed as accumulation at G2/M phase at 3.50 uM after 48 hrs; assay type: functional
In short: (§1)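 Cells seeded at 8 · 10^5 per 60 mm dish, allowed to settle 24 h (37 °C, 5% CO2), then exposed to the drug for 24 or 48 h. Adherent plus floating cells (5 · 10^5) were fixed in cold 70% ethanol at −20 °C overnight, treated with RNase A (100 µg/mL) and stained with propidium iodide (20 µg/mL) in Vindelov's solution for 30 min at RT. Flow cytometry used 488 nm excitation, FL-2 at 585 ± 21 nm, and histograms were modelled for G0/G1, S and G2/M fractions.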

HeLa [2] = assay: Induction of apoptosis in human HeLa cells at 3.50 uM after 24 hrs; assay type: functional
In short: (§2)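 After 24 or 48 h of drug exposure, all cells were collected, combining trypsinised adherent cells with floating cells from the medium. Cells (1 × 10^6) were fixed in cold 70% ethanol overnight at −20 °C and stained with DAPI (10 µg/mL) for 30 min in the dark at RT. Under fluorescence microscopy, 300 cells per sample were scored, with condensed or fragmented nuclei counted as apoptotic.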

HeLa [3] = assay: Antiproliferative activity against human HeLa cells assessed as increase of floating cells in total cell population at 3.50 uM after 48 hrs; assay type: functional
In short: (§3)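 Cells seeded (8 · 10^5 per 60 mm dish), allowed to settle 24 h at 37 °C, 5% CO2, then treated with a single concentration for 24 or 48 h. Adherent and floating cells counted by Coulter counter. Total cell number given as % of untreated control; floating cells as % of total cell number.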

HeLa [4] = assay: Cell cycle arrest in human HeLa cells assessed as accumulation at G0/G1 phase at 3.50 uM after 24 hrs; assay type: functional; in short: as §1
HeLa [5] = assay: Cytotoxicity against human HeLa cells after 72 hrs by MTT assay; assay type: functional, cell-based
DNA [6] = assay: Binding affinity to calf thymus DNA at 4 uM by fluorescence spectrophotometric titration; assay type: nucleic-acid assay; details: Bos taurus
In short: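 ctDNA sonicated in TE buffer, concentration taken from A260 and given in base pairs. Compound (4 µM) in 0.01 M Tris, pH 7.4, 25 °C titrated with ctDNA (0–55 µM bp) until spectra stopped changing. Excitation 424 nm, slit widths 10 nm; binding constant derived from the change in emission.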

HeLa [7] = assay: Cytotoxicity against human HeLa cells after 48 hrs by MTT assay; assay type: functional, cell-based
HeLa [8] = assay: Antiproliferative activity against human HeLa cells assessed as decrease in total cell population at 3.50 uM after 24 hrs; assay type: functional; design: scale not given: the % may be the effect or the level left; in short: as §3
HeLa [9] = assay: Cell cycle arrest in human HeLa cells assessed as accumulation at G0/G1 phase at 3.50 uM after 48 hrs; assay type: functional; in short: as §1
HCT-116 [10] = assay: Induction of DNA fragmentation in human HCT116 cells after 48 hrs; assay type: functional, cell-based
In short: (§4)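 HCT-116 cells were treated for 24 or 48 h. Adherent and floating cells (5 × 10^5) were pooled, fixed in cold 70% ethanol and held overnight at −20 °C. Samples were treated with RNase A (100 µg/mL) and stained with propidium iodide (20 µg/mL) in Vindelov's solution for 30 min at RT. Flow cytometry used 488 nm excitation with emission at 585 nm. Subdiploid (subG0/G1) particles were scored on a logarithmic scale, with debris gated out on FSC × SSC.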

HCT-116 [11] = assay: (§5) Cell cycle arrest in human HCT116 cells assessed as accumulation at G0/G1 phase at 4.80 uM after 48 hrs; assay type: functional
In short: (§6)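 Adherent plus floating cells (5 · 10^5) collected 24 or 48 h after treatment, fixed in cold 70% ethanol at −20 °C overnight, washed in PBS. RNase A (100 µg/mL) and propidium iodide (20 µg/mL) in Vindelov's solution, 30 min at RT. Flow cytometry with 488 nm excitation, emission 585 ± 21 nm; % cells per cycle phase from DNA content histograms.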

HeLa [12] = assay: Antiproliferative activity against human HeLa cells assessed as decrease in total cell population at 3.50 uM after 48 hrs; assay type: functional; design: scale not given: the % may be the effect or the level left; in short: as §3
HCT-116 [13] = assay: Antiproliferative activity against human HCT116 cells assessed as increase of floating cells in total cell population at 4.80 uM after 24 hrs; assay type: functional; in short: as §3
HeLa [14] = assay: Cell cycle arrest in human HeLa cells assessed as accumulation at S phase at 3.50 uM after 48 hrs; assay type: functional; in short: as §1
HeLa [15] = assay: Cell cycle arrest in human HeLa cells assessed as accumulation at S phase at 3.50 uM after 24 hrs; assay type: functional; in short: as §1
HCT-116 [16] = assay: Induction of apoptosis in human HCT116 cells at 4.80 uM after 48 hrs; assay type: functional; in short: as §2
HCT-116 [17] = assay: Induction of DNA fragmentation in human HCT116 cells after 24 hrs; assay type: functional, cell-based; in short: as §4
HeLa [18] = assay: Induction of apoptosis in human HeLa cells at 3.50 uM after 48 hrs; assay type: functional; in short: as §2
HeLa [19] = assay: Antiproliferative activity against human HeLa cells assessed as increase of floating cells in total cell population at 3.50 uM after 24 hrs; assay type: functional; in short: as §3
HCT-116 [20] = assay: Cell cycle arrest in human HCT116 cells assessed as accumulation at G2/M phase at 4.80 uM after 48 hrs; assay type: functional; in short: as §1
HCT-116 [21] = assay: Antiproliferative activity against human HCT116 cells assessed as decrease in total cell population at 4.80 uM after 24 hrs; assay type: functional; design: scale not given: the % may be the effect or the level left; in short: as §3
HCT-116 [22] = assay: Cytotoxicity against human HCT116 cells after 48 hrs by MTT assay; assay type: functional, cell-based; details: HCT-116, 48 h
HeLa [23] = assay: Cell cycle arrest in human HeLa cells assessed as accumulation at G2/M phase at 3.50 uM after 24 hrs; assay type: functional; in short: as §1
HCT-116 [24] = assay: Cell cycle arrest in human HCT116 cells assessed as accumulation at S phase at 4.80 uM after 48 hrs; assay type: functional; in short: as §1
HCT-116 [25] = assay: Antiproliferative activity against human HCT116 cells assessed as increase of floating cells in total cell population at 4.80 uM after 48 hrs; assay type: functional; in short: as §3
HCT-116 [26] = assay: Cytotoxicity against human HCT116 cells after 72 hrs by MTT assay; assay type: functional, cell-based; details: Homo sapiens, HCT-116, 72 h
DNA [27] = assay: Binding affinity to calf thymus DNA at 50 uM by circular dichroism spectrophotometric titration; assay type: nucleic-acid assay; details: Bos taurus
HCT-116 [28] = assay: Induction of apoptosis in human HCT116 cells at 4.80 uM after 24 hrs; assay type: functional; in short: as §2
HCT-116 [29] = assay: as §5; assay type: functional; in short: as §6; remark: listed apart in the source
HCT-116 [30] = assay: Antiproliferative activity against human HCT116 cells assessed as decrease in total cell population at 4.80 uM after 48 hrs; assay type: functional; design: scale not given: the % may be the effect or the level left; in short: as §3
[31] = in the assay text read “after 24 hrs” for “after 48 hrs”

Q: Which Activity (HeLa [1]) does the source give for CCCCCCNC(=O)Nc1ccc2cc3ccc(NC(=O)NCCCCCC)cc3nc2c1.Cl here?
A: Its Activity is 11.88%.

Q: What about the Activity (HeLa [2]) of the same compound?
A: The Activity was 0.75%.

Q: What about the Activity (HeLa [3]) of the same compound?
A: The Activity was 4.41%.

Q: What about the Activity (HeLa [4]) of the same compound?
A: Its Activity is 59.69%.

Q: And the IC50 (HeLa [5])?
A: The IC50 was 3.7 µM.

Q: And the K (DNA [6])?
A: Its K is 0.9 ×10⁵ /M.

Q: What about the IC50 (HeLa [7]) of the same compound?
A: The IC50 was 3.49 µM.

Q: What about the Activity (HeLa [8]) of the same compound?
A: The Activity was 87.42%.

Q: And the Activity (HeLa [9])?
A: Its Activity is 66.57%.

Q: And the Activity (HCT-116 [10])?
A: The Activity was “Active”.

Q: And the Activity (HCT-116 [11])?
A: The Activity was 35.98%.

Q: What about the Activity (HeLa [12]) of the same compound?
A: Its Activity is 91.16%.

Q: What about the Activity (HCT-116 [13]) of the same compound?
A: Its Activity is 77.94%.

Q: What about the Activity (HeLa [14]) of the same compound?
A: The Activity was 21.55%.

Q: And the Activity (HeLa [15])?
A: Its Activity is 27.08%.

Q: And the Activity (HCT-116 [16])?
A: Its Activity is 12.67%.

Q: And the Activity (HCT-116 [17])?
A: Its Activity is “Active”.

Q: And the Activity (HeLa [18])?
A: Its Activity is 1%.

Q: What about the Activity (HeLa [19]) of the same compound?
A: Its Activity is 4.21%.

Q: And the Activity (HCT-116 [20])?
A: Its Activity is 41.06%.

Q: And the Activity (HCT-116 [20]; [31])?
A: Its Activity is 45.1%.

Q: And the Activity (HCT-116 [21])?
A: Its Activity is 48.1%.

Q: What about the IC50 (HCT-116 [22]) of the same compound?
A: Its IC50 is 4.76 µM.

Q: And the Activity (HeLa [23])?
A: Its Activity is 13.24%.

Q: And the Activity (HCT-116 [24])?
A: The Activity was 22.97%.

Q: What about the Activity (HCT-116 [24]; [31]) of the same compound?
A: The Activity was 21.38%.

Q: What about the Activity (HCT-116 [25]) of the same compound?
A: The Activity was 88.55%.

Q: And the IC50 (HCT-116 [26])?
A: The IC50 was 3.09 µM.

Q: What about the Activity (DNA [27]) of the same compound?
A: The Activity was “Active”.

Q: What about the Activity (HCT-116 [28]) of the same compound?
A: Its Activity is 5.67%.

Q: What about the Activity (HCT-116 [29]) of the same compound?
A: Its Activity is 36%.

Q: What about the Activity (HCT-116 [30]) of the same compound?
A: The Activity was 19.84%.
